This note sets out measurements from ChEMBL document CHEMBL4196055, “Synthesis and biological evaluation of α-santonin derivatives as anti-hepatoma agents” (Eur J Med Chem, 2018).

Assay [1] deals with QGY-7703. The experiment in a line: Antiproliferative activity against human QGY7703 cells after 24 hrs by CCK-8 assay. The class given is functional, cell-based. The conditions noted are these: QGY-7703, 24 h. The essentials: (§1)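 Cells in 10% FBS medium with penicillin/streptomycin at 37 °C, 5% CO2; HepG-2 in DMEM, QGY-7703, SMMC-7721 and QSG-7701 in RPMI 1640. Seeded 2 × 10^5 cells/well, grown 24 h, then exposed to five concentrations of compound or 1% DMSO vehicle for 24 h. CCK-8 added for 1 h, absorbance read at 450 nm; IC50 derived from the 5-dose data.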
On the technique in general: Tetrazolium assays rely on reduction of a dye to a coloured formazan, in cell work by metabolically active cells.

Assay [2] relates to QGY-7703. The experiment in a line: Induction of apoptosis in human QGY7703 cells assessed as late apoptotic cells at 10 uM after 24 hrs by Annexin-V FITC/propidium iodide staining based flow cytometric analysis (reference value: 4.1 to 4.3%). The class given is functional. The essentials: (§2)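 Assay in QGY-7703 cells kept in RPMI 1640 with 10% FBS. Seeded at 5 × 10^5 cells/well for 24 h, then treated for 24 h with 5, 10 or 15 μM compound, DMSO as control. Annexin V-FITC/PI staining for 15 min at room temperature in the dark, then immediate flow cytometry to count the apoptotic fractions.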
(Flow cytometry measures light scatter and fluorescence of single cells or particles in a stream.)

Assay [3] relates to QGY-7703. The experiment in a line: Induction of apoptosis in human QGY7703 cells assessed as necrotic cells at 10 uM after 24 hrs by Annexin-V FITC/propidium iodide staining based flow cytometric analysis (reference value: 0.6 to 0.7%). The format is functional. An outline of the steps:
as §2

The next assay has as its system SMMC-7721. The experiment in a line: Antiproliferative activity against human SMMC7721 cells after 24 hrs by CCK-8 assay. The conditions noted are these: SMMC-7721, 24 h. The format is functional, cell-based. The essentials: as §1
The subject of assay [4] is QGY-7703. The experiment in a line: Induction of apoptosis in human QGY7703 cells assessed as necrotic cells at 5 uM after 24 hrs by Annexin-V FITC/propidium iodide staining based flow cytometric analysis (reference value: 0.6 to 0.7%). The class given is functional. An outline of the steps: as §2
Assay [5] relates to QGY-7703. The experiment in a line: Induction of apoptosis in human QGY7703 cells assessed as viable cells at 5 uM after 24 hrs by Annexin-V FITC/propidium iodide staining based flow cytometric analysis (reference value: 94.2 to 94.3%). The conditions noted are these: QGY-7703, 24 h, read-out: Activity. The class given is functional. An outline of the steps:
as §2

Assay [6] deals with QGY-7703. The experiment in a line: Induction of apoptosis in human QGY7703 cells assessed as necrotic cells at 15 uM after 24 hrs by Annexin-V FITC/propidium iodide staining based flow cytometric analysis (reference value: 0.6 to 0.7%). The format is functional. The essentials: as §2
Assay [7] relates to HepG2. The experiment in a line: Antiproliferative activity against human HepG2 cells at 10 uM after 24 hrs by CCK-8 assay relative to control. The format is functional. An outline of the steps:
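HepG-2 grown in DMEM with 10% FBS and penicillin/streptomycin (37 °C, 5% CO2). Seeded 2 × 10^5 cells/well for 24 h, then given a single 10 μM dose or 1% DMSO vehicle for 24 h. CCK-8 reagent for 1 h, A450 read, and percent inhibition calculated against untreated control cells.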

The nature of assay [8]: Antiproliferative activity against human QSG7701 cells after 24 hrs by CCK-8 assay. The class given is cell-based. The conditions noted are these: QSG7701, 24 h. An outline of the steps: as §1
Assay [9] has as its system QGY-7703. The experiment in a line: Induction of apoptosis in human QGY7703 cells assessed as increase in cleaved PARP level after 24 hrs by Western blot analysis. The class given is functional, cell-based. An outline of the steps:
(§3)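 QGY-7703 cells subcultured for 24 h, then given compound for 24 h, with DMSO as control. Lysates in buffer with protease inhibitors, protein measured by BCA, equal amounts run on 10% SDS-PAGE and moved to PVDF. Blocked in 5% milk, probed overnight at 4 °C for PARP, cleaved caspase 3, pro-caspase 3 and pro-caspase 9 (1:1000), with GAPDH loading control. IRDye secondaries, densitometry reported as grayscale values.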

For assay [10], the system named is QGY-7703. The experiment in a line: Induction of apoptosis in human QGY7703 cells assessed as early apoptotic cells at 5 uM after 24 hrs by Annexin-V FITC/propidium iodide staining based flow cytometric analysis (reference value: 0.8 to 1%). The class given is functional. An outline of the steps: as §2
Assay [11] deals with QGY-7703. The experiment in a line: Induction of apoptosis in human QGY7703 cells assessed as viable cells at 10 uM after 24 hrs by Annexin-V FITC/propidium iodide staining based flow cytometric analysis (reference value: 94.2 to 94.3%). The format is functional. The conditions noted are these: QGY-7703, 24 h, read-out: Activity. An outline of the steps: as §2
The subject of assay [12] is QGY-7703. The experiment in a line: Induction of apoptosis in human QGY7703 cells assessed as viable cells at 15 uM after 24 hrs by Annexin-V FITC/propidium iodide staining based flow cytometric analysis (reference value: 94.2 to 94.3%). The format is functional. Particulars: QGY-7703, 24 h, read-out: Activity. The essentials: as §2
For assay [13], the system named is QGY-7703. The experiment in a line: Induction of apoptosis in human QGY7703 cells assessed as early apoptotic cells at 15 uM after 24 hrs by Annexin-V FITC/propidium iodide staining based flow cytometric analysis (reference value: 0.8 to 1%). The class given is functional. An outline of the steps:
as §2

The subject of assay [14] is QGY-7703. The experiment in a line: Induction of apoptosis in human QGY7703 cells assessed as early apoptotic cells at 10 uM after 24 hrs by Annexin-V FITC/propidium iodide staining based flow cytometric analysis (reference value: 0.8 to 1%). The class given is functional. An outline of the steps:
as §2

Assay [15] deals with QGY-7703. The experiment in a line: Induction of apoptosis in human QGY7703 cells assessed as late apoptotic cells at 5 uM after 24 hrs by Annexin-V FITC/propidium iodide staining based flow cytometric analysis (reference value: 4.1 to 4.3%). The format is functional. An outline of the steps:
as §2

Assay [16] relates to QGY-7703. The experiment in a line: Induction of apoptosis in human QGY7703 cells assessed as decrease in pro-caspase 9 level after 24 hrs by Western blot analysis. The format is functional, cell-based. The essentials: as §3
The subject of assay [17] is HepG2. The experiment in a line: Antiproliferative activity against human HepG2 cells after 24 hrs by CCK-8 assay. The format is functional, cell-based. The conditions noted are these: HepG2, 24 h. An outline of the steps: as §1
The subject of assay [18] is QGY-7703. The experiment in a line: Induction of apoptosis in human QGY7703 cells assessed as increase in cleaved caspase 3 level after 24 hrs by Western blot analysis. The class given is functional, cell-based. An outline of the steps:
as §3

Assay [19] has as its system QGY-7703. The experiment in a line: Induction of apoptosis in human QGY7703 cells assessed as late apoptotic cells at 15 uM after 24 hrs by Annexin-V FITC/propidium iodide staining based flow cytometric analysis (reference value: 4.1 to 4.3%). The format is functional. An outline of the steps: as §2

SMILES strings stand for the structures. Bounds are passed on as bounds.

As a reminder, the IC50 is the concentration that inhibits the measured activity by half. For the compound `C=C1C(=O)O[C@@H]2C3=C(C)[C@@H](OC(=O)c4ccc(Cl)cc4)CC3[C@](C)(OC(C)=O)CC[C@@H]12` (stereo partly specified), the IC50 in the assay on QGY-7703 [1] came to 10.1 µM; in the assay with SMMC-7721, 4.24 µM; in [8], 46.9 µM; in the assay with HepG2 [17] it was 7.1 µM. For the same compound, the Activity is 20.6% in the assay on QGY-7703 [2]; 0.3% in the assay with QGY-7703 [3]; 0% in the assay on QGY-7703 [4]; 0.6% in the assay on QGY-7703 [6]; 72.69% in the assay on HepG2 [7]; “Dose-dependent effect” in the assay with QGY-7703 [9]. The Activity is 20.6% with QGY-7703 [10]; 24.4% in the assay on QGY-7703 [13]; 15.5% in the assay with QGY-7703 [14]; 1.7% with QGY-7703 [15]; “Dose-dependent effect” with QGY-7703 [16]; “Dose-dependent effect” in the assay on QGY-7703 [18]. The Activity with QGY-7703 [19] is 63.4%. For the same compound, the viability at 5 µM in the assay on QGY-7703 [5] is 77.7%. The viability at 10 µM in the assay on QGY-7703 [11] turned out to be 63.6%. Also, in the assay on QGY-7703 [12], the viability at 15 µM stood at 11.6%.

Take `O=c1[nH]cc(F)c(=O)[nH]1` [FLUOROURACIL]: the IC50 in the assay with QGY-7703 [1] turned out to be 14.2 µM; with SMMC-7721, 12.5 µM; in assay [8], 6.92 µM. Moreover, the Activity with QGY-7703 [2] is given as 11.1%; with QGY-7703 [3], 0.1%; in the assay on QGY-7703 [4], 0%; with QGY-7703 [6], 0.4%; in the assay on HepG2 [7], 50.58%; with QGY-7703 [10], 10.7%. Further, the Activity with QGY-7703 [13] came out at 23%; in the assay with QGY-7703 [14] it was 12.6%; in the assay with QGY-7703 [15] it was 0.9%; in the assay on QGY-7703 [19], 35.5%. Further, the viability at 5 µM with QGY-7703 [5] was found to be 88.4%. Further, in the assay on QGY-7703 [11], the viability at 10 µM was determined as 76.3%. Further, the viability at 15 µM with QGY-7703 [12] worked out at 41.1%.

With `C=C1C(=O)O[C@@H]2C3=C(C)[C@@H](OC(=O)/C=C/c4ccc(OC)cc4)CC3[C@](C)(OC(C)=O)CC[C@@H]12` (stereo partly specified), the IC50 in the assay with QGY-7703 [1] is 11.8 µM; with SMMC-7721, 5.41 µM; in assay [8], over 100 µM; with HepG2 [17], 12.1 µM. This compound also showed an Activity with HepG2 [7] of 61.14%.

Take `C=C1C(=O)O[C@@H]2C3=C(C)[C@@H](OC(=O)/C=C/c4ccc(Cl)cc4)CC3[C@](C)(OC(C)=O)CC[C@@H]12` (stereo partly specified): the IC50 was 3.06 µM with QGY-7703 [1], 4.08 µM in the assay on SMMC-7721, over 100 µM in assay [8] and 7.51 µM with HepG2 [17]. In addition, the Activity in the assay on QGY-7703 [2] was 18.8%; in the assay on QGY-7703 [3], 0.2%; in the assay with QGY-7703 [4] it was 0%; in the assay with QGY-7703 [6], 0.5%; with HepG2 [7], 62.92%; in the assay on QGY-7703 [9] it was “Dose-dependent effect”. For the same compound, the Activity is 16.6% with QGY-7703 [10]; 38.1% in the assay on QGY-7703 [13]; 11.3% in the assay with QGY-7703 [14]; 1.8% with QGY-7703 [15]; “Dose-dependent effect” in the assay on QGY-7703 [16]; “Dose-dependent effect” in the assay on QGY-7703 [18]. The Activity with QGY-7703 [19] is recorded as 31.7%. For the same compound, the viability at 5 µM in the assay with QGY-7703 [5] is 81.6%. In the assay with QGY-7703 [11], the viability at 10 µM came to 69.7%. For the same compound, in the assay on QGY-7703 [12], the viability at 15 µM was 29.6%.
